ChEMBL document CHEMBL5252557

What was measured:
[1] = biological target: Angiotensin-converting enzyme 2 (Homo sapiens, UniProt Q9BYF1); test: Inhibition of his-tagged SARS-COV2 S-RBD binding to C-terminal Fc-tagged human ACE2 expressed in HEK293 cells incubated for 2 hrs by Alphascreen assay; format: cell-based
Summary of the method: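 ACE2-Fc (2 nM) with His-tagged spike RBD, Wuhan variant (5 nM), plus protein A acceptor and nickel chelate donor beads (5 μg/mL each), in 20 mM Tris pH 7.4, 150 mM KCl, 0.05% CHAPS. Compounds added from 100× DMSO dilutions, in duplicate. 2 h at room temperature, then luminescence read. 100% = signal without RBD; 0% = both proteins plus DMSO.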

[2] = biological target: Programmed cell death protein 1/Programmed cell death 1 ligand 1 (Homo sapiens, UniProt Q15116+Q9NZQ7); test: Inhibition of C-terminal his tagged human PD-1/human Fc tagged PDL-1 interaction expressed in HEK293 cells incubated for 2 hrs AlphaScreen assay; format: cell-based
Programmed cell death protein 1/Programmed cell death 1 ligand 1, sequence (Q15116 whole entry): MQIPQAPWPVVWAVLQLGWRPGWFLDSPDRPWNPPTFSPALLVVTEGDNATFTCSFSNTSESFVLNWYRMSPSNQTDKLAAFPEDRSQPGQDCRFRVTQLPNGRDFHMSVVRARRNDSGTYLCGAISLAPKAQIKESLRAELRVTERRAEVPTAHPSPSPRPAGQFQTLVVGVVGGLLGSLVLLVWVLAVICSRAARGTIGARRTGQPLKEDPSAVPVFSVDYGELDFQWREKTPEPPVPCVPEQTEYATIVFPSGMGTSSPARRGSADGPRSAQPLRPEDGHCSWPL
Programmed cell death protein 1/Programmed cell death 1 ligand 1, sequence (Q9NZQ7 whole entry): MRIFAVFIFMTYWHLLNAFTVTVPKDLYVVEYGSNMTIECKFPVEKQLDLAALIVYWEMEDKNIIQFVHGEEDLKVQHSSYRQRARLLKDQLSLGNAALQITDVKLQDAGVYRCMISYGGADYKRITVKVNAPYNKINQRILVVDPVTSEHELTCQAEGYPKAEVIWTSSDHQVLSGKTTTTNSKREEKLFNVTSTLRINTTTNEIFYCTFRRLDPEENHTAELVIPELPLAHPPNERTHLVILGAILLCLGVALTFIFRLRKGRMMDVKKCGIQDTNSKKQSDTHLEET

[3] = organism: Homo sapiens; test: Selectivity index, ratio of IC50 for his tagged human PD-1/human Fc tagged PDL-1 interaction to IC50 for his-tagged FC tagged SARS-COV2 S-RBD binding to ACE2 (unknown origin)

Angiotensin-converting enzyme 2, sequence (Q9BYF1 whole entry): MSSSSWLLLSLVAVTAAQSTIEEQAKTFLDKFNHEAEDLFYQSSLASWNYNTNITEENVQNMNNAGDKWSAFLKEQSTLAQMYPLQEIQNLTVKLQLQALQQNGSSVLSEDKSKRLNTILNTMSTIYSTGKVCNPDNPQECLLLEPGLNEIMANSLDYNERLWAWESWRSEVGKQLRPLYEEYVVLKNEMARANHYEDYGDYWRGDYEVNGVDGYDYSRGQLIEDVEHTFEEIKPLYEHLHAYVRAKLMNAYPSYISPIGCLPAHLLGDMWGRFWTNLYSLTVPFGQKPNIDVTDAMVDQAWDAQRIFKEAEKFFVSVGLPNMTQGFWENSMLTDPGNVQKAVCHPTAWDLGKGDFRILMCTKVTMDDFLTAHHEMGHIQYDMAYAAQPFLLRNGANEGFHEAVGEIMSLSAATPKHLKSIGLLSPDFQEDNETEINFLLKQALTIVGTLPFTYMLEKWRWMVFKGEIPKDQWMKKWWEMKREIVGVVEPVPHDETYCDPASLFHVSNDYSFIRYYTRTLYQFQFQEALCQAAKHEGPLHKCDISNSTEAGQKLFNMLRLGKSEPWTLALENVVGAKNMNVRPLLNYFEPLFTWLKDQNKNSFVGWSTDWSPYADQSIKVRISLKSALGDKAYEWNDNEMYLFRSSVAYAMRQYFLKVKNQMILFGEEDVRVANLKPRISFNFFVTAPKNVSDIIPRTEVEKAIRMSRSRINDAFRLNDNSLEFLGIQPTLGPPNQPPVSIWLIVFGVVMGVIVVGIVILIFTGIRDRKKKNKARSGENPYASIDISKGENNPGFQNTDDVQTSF

Compound `COc1cc(OC(C)=O)c(-c2c(OC(C)=O)cc(OC)c3c2C=C[C@@](C)(CCC2=C(C)CCCC2(C)C)O3)c2c1O[C@](C)(CCC1=C(C)CCCC1(C)C)C=C2` has an IC50 [1] of 65 µM and an IC50 [2] of over 50 µM.
`COc1cc(OC(C)=O)cc2c1OC(C)(CCC1=C(C)CCCC1(C)C)C=C2` (configuration not stated) was tested, and the Ratio IC50 [3] was 1, the IC50 [1] was 63 µM and the IC50 [2] was 66 µM.
`Oc1ccc([C@@H]2c3c(O)cc(O)cc3[C@@H]3c4c(cc(O)cc4[C@H]2[C@@H]2c4cc(O)cc5c4[C@@H](c4cc(O)cc(O)c4[C@H]2c2ccc(O)cc2)[C@H](c2ccc(O)cc2)O5)O[C@H]3c2ccc(O)cc2)cc1` showed an IC50 [1] of 0.25 µM.
With `COc1cc(O)c(-c2c(O)cc(OC)c3c2C=C[C@](C)(CCC2=C(C)CCCC2(C)C)O3)c2c1O[C@](C)(CCC1=C(C)CCCC1(C)C)C=C2` the Ratio IC50 [3] was 5.9, the IC50 [1] was 1 µM and the IC50 [2] was 6 µM.
In the case of `COc1cc(OC(C)=O)c(-c2c(OC(C)=O)cc(OC)c3c2C=C[C@](C)(CCC2=C(C)CCCC2(C)C)O3)c2c1O[C@](C)(CCC1=C(C)CCCC1(C)C)C=C2`, the Ratio IC50 [3] is reported as 5, the IC50 [1] is reported as 7.3 µM and the IC50 [2] is reported as 37 µM.
